Experimental data: ChEMBL document CHEMBL4513216, “Probing the Open Global Health Chemical Diversity Library for Multistage-Active Starting Points for Next-Generation Antimalarials” (ACS Infect Dis, 2020)

Assay: Toxicity liver stage against HepG2, at 10uM
Format: cell-based
Set-up: test concentration 10 uM, cell line HepG2-A16-CD81EGFP
Conditions: human, HepG2-A16-CD81EGFP cells; read-out: INHIBITION
Outline: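 Uninfected HepG2-A16-CD81EGFP cells, 3 × 10^3 per well, 1536-well, plated on prespotted compound at 10 μM final, parasite-free screening media added to match infected plates; puromycin 10 μM positive, DMSO 0.5% negative; run in parallel with 48 h PbLuc assay at 37 °C, 5% CO2; viability by CellTiter-Glo luminescence, normalized to controls.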

Row | SMILES | cytotoxicity at 10 µM [%]
1 | COCCN(CCOC)C(=O)c1cn(C(C)(C)C)c2ncccc12 | -1.14
2 | COCc1nnc(NC(=O)c2cn(C(C)C)c3ccc(OC)cc23)s1 | -5.86
3 | Cn1ccc2cc(C(=O)NC3CCS(=O)(=O)C3)ccc21 (stereo not drawn) | 0.979
4 | COc1ccc(S(=O)(=O)NCCC(O)c2ccoc2)c(C)c1 (stereo not drawn) | -0.608
5 | CC(=O)N1CCC2(CC1)[C@@H]1CN(Cc3cccnc3)C[C@@H]1C(=O)N2C | 4.73
6 | Cc1ccc(N2CCC3(CCN(Cc4ccccn4)CC3)CC2)nn1 | 7.37
7 | c1c(CN2CCCCC2)nc2n1CCN(CC1CC1)C2 | -113
8 | O=S(=O)(C1CC1)N1CCOC2(COCCN(c3ncccn3)C2)C1 (stereo not drawn) | 8.55
9 | COCCN1Cc2ccccc2C2(CCN(C(=O)c3ccco3)CC2)C1 | 5.85
10 | O=C(CSc1nnc2n1N=CN(c1ccccc1)C2)c1ccccc1 | 9.11
11 | CC(=O)N1CCC(Oc2ccc(C#N)cn2)CC1 | -17.3
12 | CC(C)(C)n1ncc2c1NC(=O)CC2c1ccc(OCC(N)=O)cc1 (stereo not drawn) | 20.6
13 | O=C1[C@H]2CCCC[C@H]2C(=O)N1c1cnn(Cc2cccc(F)c2)c1 | -5.24
14 | Cc1nn(C)c2c(NCCCn3cccn3)ncnc12 | -0.472
15 | Cc1ccnn1CCC(=O)N1CCCC[C@@]2(C)[C@@H]1CCC(=O)N2C | 3.38
16 | CC1CCc2nn(CCNC(=O)Cc3ccccc3F)c(=O)cc2C1 (stereo not drawn) | 6.66
17 | CC(=O)N1CCC(c2nccnc2CNC(=O)c2cc[nH]n2)CC1 | -6.27
18 | COc1cc(C2Nc3cc(Cl)ccc3C3=NCCN32)ccc1O (stereo not drawn) | -29.3
19 | CS(=O)(=O)c1ccc(-c2nc(C(=O)N3CCCC3)n3ccccc23)cc1 | 6
20 | O=C(C1CCCC1)N1CCOc2cccc(F)c21 | -2.54
21 | COc1cc(C#N)ccc1OCC(=O)N(C1CC1)C(C)c1ccco1 (stereo not drawn) | 1.18

Row | SMILES | cytotoxicity at 10 µM [%]
22 | OCCCN1CCCC1c1cccc(Br)c1 (stereo not drawn) | 5.71
23 | CS(=O)(=O)NC(=O)c1ccn(-c2ccc(Cl)c(Cl)c2)n1 | 6.96
24 | Cc1ccc(C)c(OCC(=O)NC2CCN(c3ccccn3)CC2)c1 | -3.42
25 | Cc1nc2n(n1)CC(NCc1nc(-c3cccs3)no1)CC2 (stereo not drawn) | -1.66
26 | CN(C)C1CCCN(C(=O)NCCC(=O)N2CCCCCC2)C1 (stereo not drawn) | -6.45
27 | O=C(c1ccc(-n2ccnc2)cc1)N1CCN(c2cnccn2)CC1 | -5.63
28 | COC(=O)c1cc(NS(=O)(=O)c2cn(C)cn2)c(F)cc1F | 14.8
29 | CCNC(=O)CN1CCC(c2cc(OC)cc(OC)c2)C1 (stereo not drawn) | -5.66
30 | Cc1ccc(C(=O)NCCCNS(C)(=O)=O)cc1C | -1.66
31 | O=C(CCS(=O)(=O)C1CCCC1)N1CCCC1c1ccsc1 (stereo not drawn) | 1.06
32 | CCc1cnc(CN(C)C2CCN(CCNS(=O)(=O)CC)C2)o1 (stereo not drawn) | 8.94
33 | NC(=O)c1cnc(NC2CCC(c3ccccc3)CC2)c(Cl)c1 (stereo not drawn) | 27.2
34 | O=C(c1cccc2cc[nH]c12)N1CCC2(CCOC2)C1 (stereo not drawn) | -152
35 | Cc1ccc(N(C)CC(O)COCc2ccccc2)c(C)c1 (stereo not drawn) | 3.67
36 | Cc1nnc2n1CCN(Cc1nc3c(F)cccc3[nH]1)C2 | -2.3
37 | CC1(C)Cc2ccc(C(=O)NC3CCOCC3)c(O)c2O1 | -7.92
38 | NC(=O)CN(C(=O)Cc1ccc(C(F)(F)F)cc1)C1CCCC1 | -3.41
39 | O=C(c1ccn(-c2ccccc2Cl)n1)N1CCSCC1 | 15.6
40 | Cn1nc(CN2CCCCC2)c2c1CN(C(=O)c1cccc(Cl)c1)C2 | -1.35
41 | OCCNc1nccc(-c2c[nH]nc2-c2ccco2)n1 | -6.47
42 | COc1ccc(OC)c(-n2cnnc2COC(C)C)c1 | -6.57

Row | SMILES | cytotoxicity at 10 µM [%]
43 | CCOc1ncccc1Cn1cc(-c2nccn2C)nn1 | -1.38
44 | O=C(CN1CCOCS1(=O)=O)NCc1ccccc1 | 1.09
45 | OC1(CNCCc2nc3c(s2)CCCC3)CCNC1 (stereo not drawn) | 1.44
46 | COCCN1CCN(C(=O)c2ccccc2C(C)=O)[C@H]2CS(=O)(=O)C[C@H]21 | -5.95
47 | CN(C)CCNc1cc(-c2ncccc2O)c2cc[nH]c2n1 | 7.28
48 | Cc1nccnc1N1C[C@H](NC(=O)CNS(C)(=O)=O)[C@@H](C2CC2)C1 | -10.3
49 | Cc1nc(N(C)C)nc(NCCc2ccccn2)c1C | 4.59
50 | Cc1cc(NC2CCC(=O)N(C)C2)n2nccc2n1 (stereo not drawn) | -0.714
51 | CCn1ncnc1C(C)NC(=O)C1CCN(C2CCCCC2)CC1 (stereo not drawn) | -149
52 | COc1ccc2c(c1)OCC(CNC(=O)c1cnc(NC(C)C)nc1)C2 (stereo not drawn) | -5.07
53 | Cc1nonc1CC(=O)N1CCC2(CCCN(C3CCOCC3)C2=O)C1 (stereo not drawn) | -95.3
54 | CCc1cc(N[C@@H]2CC[C@@H](N)C2)n2nc(C)c(C)c2n1 | 2.2
55 | CC(C)[C@@H]1CN(C(=O)CCc2ccc(F)cc2)C[C@H]1C(=O)O | -3.97
56 | CCOC(=O)CC1CCCCN1C(=O)c1cc(C)oc1C (stereo not drawn) | 5.44
57 | CC(=O)NCCNc1nccc(CCC(F)(F)F)n1 | -146
58 | Cc1cc(C(=O)N2CCC3(CCCN(CC4CC4)C3=O)C2)c(C)n1C (stereo not drawn) | -5.5
59 | Cc1nnc(NC(=O)NCc2ccc(N3CCOCC3)nc2)s1 | -6.21
60 | Cc1cc(CN2CCN(C(=O)NCCc3csc(C)n3)CC2)on1 | -2.68
61 | CC1CN(CC(=O)NC(C2CC2)C2CC2)CCN1Cc1nccn1C (stereo not drawn) | -6.48
62 | Cc1nnc(C(C)N2CCN(Cc3ccc(C(F)(F)F)cc3)CC2)o1 (stereo not drawn) | 8.15
63 | c1cnn(CC2CCCCN2Cc2noc(C3CC3)n2)c1 (stereo not drawn) | -3.48

Row | SMILES | cytotoxicity at 10 µM [%]
64 | CNc1nc(CNC(=O)Nc2cc(Cl)ccc2F)cs1 | -6.95
65 | Cc1cccc(C)c1OCCNC(=O)C(C)n1cncn1 (stereo not drawn) | -1.46
66 | CC(O)CN1CCN(C(=O)c2ccc(N3CCCC3)nn2)CC1 (stereo not drawn) | -17.3
67 | CCCc1nc(CN2CCOC(Cn3cccn3)C2)no1 (stereo not drawn) | -27.1
68 | Cc1cnn(CC2CCCN2CC(=O)NC2CCN(C3CC3)CC2)c1 (stereo not drawn) | 0.109
69 | CC1CCN(CCNC(=O)c2ccn(-c3ccc(F)cc3)n2)CC1 | -15.6
70 | Cc1nn(C)c(N(C)C)c1CNC(C)COc1ccc(F)cc1F (stereo not drawn) | -9.78
71 | Cc1nc(CN(C)C2CCN(CCc3ccccn3)C2)no1 (stereo not drawn) | -3.85
72 | O=S(=O)(CCN1CCCC1Cn1cncn1)c1ccccc1 (stereo not drawn) | -21
73 | O=C(Cc1cn2ccccc2n1)N1CCCC(n2ccnc2)C1 (stereo not drawn) | -22.4
74 | O=C(NCc1csc(Br)c1)c1cnccn1 | -23.3
75 | CCc1n[nH]c(C2CN(C(=O)c3ccc4c(c3)CCCC4)CCO2)n1 (stereo not drawn) | -16.1
76 | CNC(=O)NC(=O)CN1CCCC(Cc2ccccc2OC)C1 (stereo not drawn) | 4.95
77 | Cn1cnnc1C1CCCN(C(=O)NCCc2ccccn2)C1 (stereo not drawn) | -21.5
78 | Cc1nc(CN2C(=O)C[C@H]3[C@H]2CCN3C2CCOC2)cs1 (stereo partly drawn) | -139
79 | Cc1ccc(N2C[C@H]3CCC[C@@]3(COc3cccnc3)C2)nn1 | 9.43
80 | O=C(NCCO)C1(Cc2ccccc2-c2cccnc2)CCOCC1 | -31.8
81 | CN(C)Cc1nn(C)c2c1CCN(C(=O)c1cnccn1)C2 | -134
82 | Cc1cccc(CN2C[C@@H]3COC[C@]3(COc3cccnc3)C2)n1 | 11.4
83 | O=C(CCO)N1C[C@@H]2CC[C@H]1CN(C1Cc3ccccc3C1)C2 | -0.608
